# An excerpt weighted towards active compounds, which were near 2.5% of everything screened.
# TRPC4 PAM – TRPC4 (mouse) allosteric potentiation; HEK293 TRPC4beta/mu-opioid, DAMGO EC20, Fluo-4 Ca2+ flux; hits give high values; B-score at 10 µM; 310,000 tested, 0.42% active;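 active = B-score of calcium response area above 5 SD of library B-scores, with initial fluorescence ratio within 5 SD of library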;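 note: B-score of integrated fluorescence ratio over time as area under calcium response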
# Target sequence (Q9QUQ5 whole entry, looked up): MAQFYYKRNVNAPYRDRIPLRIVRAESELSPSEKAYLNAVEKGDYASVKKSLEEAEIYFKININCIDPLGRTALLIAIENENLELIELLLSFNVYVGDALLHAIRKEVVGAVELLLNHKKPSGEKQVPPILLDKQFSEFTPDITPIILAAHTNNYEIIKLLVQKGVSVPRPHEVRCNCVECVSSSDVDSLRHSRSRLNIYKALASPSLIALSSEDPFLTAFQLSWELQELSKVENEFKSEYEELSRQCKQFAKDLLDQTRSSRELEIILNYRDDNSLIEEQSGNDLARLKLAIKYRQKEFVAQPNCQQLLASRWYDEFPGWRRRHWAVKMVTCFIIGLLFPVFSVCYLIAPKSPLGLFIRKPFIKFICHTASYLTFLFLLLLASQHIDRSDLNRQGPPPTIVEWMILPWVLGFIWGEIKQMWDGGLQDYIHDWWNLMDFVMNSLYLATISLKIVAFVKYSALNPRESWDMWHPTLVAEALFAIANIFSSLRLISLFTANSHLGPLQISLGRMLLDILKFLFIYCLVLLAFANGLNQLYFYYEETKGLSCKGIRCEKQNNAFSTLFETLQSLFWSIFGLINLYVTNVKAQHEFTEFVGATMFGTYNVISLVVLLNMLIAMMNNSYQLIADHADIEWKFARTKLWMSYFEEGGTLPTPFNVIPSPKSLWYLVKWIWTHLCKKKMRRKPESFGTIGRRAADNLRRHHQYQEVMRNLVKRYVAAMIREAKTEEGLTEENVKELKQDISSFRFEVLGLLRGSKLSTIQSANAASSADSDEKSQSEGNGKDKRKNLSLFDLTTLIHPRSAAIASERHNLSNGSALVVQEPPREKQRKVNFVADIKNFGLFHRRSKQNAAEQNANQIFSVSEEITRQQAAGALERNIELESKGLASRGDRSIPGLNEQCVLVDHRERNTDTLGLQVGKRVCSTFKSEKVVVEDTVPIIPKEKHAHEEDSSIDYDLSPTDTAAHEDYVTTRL
# TRPC4 agonist – TRPC4 (mouse) channel activation; Q9QUQ5; HEK293 TRPC4beta/mu-opioid, Fluo4 calcium fluorescence; hits give high values; B-score at 10 µM; 310,000 tested, 0.49% active; AID 2237;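 active = B-score above 5 SD of library B-scores, and initial fluorescence ratio not above library mean plus 5 SD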;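 note: positive B-score marks a calcium rise read as TRPC4 activation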
#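 Assay system: HEK293 stable line with TRPC4beta plus mu-opioid receptor; schedule: 45 min room-temperature Fluo4 loading, 110 s read; technique: kinetic Fluo4 calcium fluorescence; evaluation: integrated baseline-normalised fluorescence ratio, converted to per-well B score; controls: buffer (low) and maximal DAMGO (high)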
# DSG3 Ab inh – inhibitors of pemphigus antibody binding to human desmoglein-3; 310,000 tested, 0.48% active; P32926; binding (percent of control), % at 10 µM; DSG3-coupled beads, scFv-anti-DSG3-GFP binding, flow cytometry; hits give low values;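 active = binding more than 3 SD below its plate's average and above zero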;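 note: hits lower antibody fragment binding to DSG3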
# TRPC6 activator – mouse TRPC6 channel activation; Q61143; B-score at 10 µM; 310,000 tested, 0.13% active; HEK293-TRPC6 membrane potential dye fluorescence; hits give high values;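 active = B-score of the integrated fluorescence ratio above library mean plus 3 SD, and starting fluorescence ratio within library mean plus 5 SD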;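 note: higher score means more depolarization so channel activation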
# TRPC4 block – inhibitors of mouse TRPC4 channel. HEK293 TRPC4beta/mu-opioid, DAMGO-evoked Fluo4 calcium flux; hits give low values. 300,000 tested, 0.39% active. B-score at 10 µM;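 active = B-score over 3 SD under the library average, no early fluorescence shift, positive overall ratio signal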
#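 Signal: kinetic Fluo4 fluorescence imaging of calcium influx. Material: stable TRPC4beta/mu-opioid receptor HEK293 cells. Probe or stimulus: DAMGO in two steps, submaximal then maximal.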
# TRPC6 inhibitor – blocks the mouse TRPC6 cation channel | Q61143 | HEK293-TRPC6, membrane potential dye, ACh-evoked depolarization; hits give low values | B-score at 10 µM | 310,000 tested, 1.1% active | AID 2553;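 active = B-score under library mean minus 3 SD, initial fluorescence not abnormally high, positive integrated signal ratio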;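 note: B-score derived from integrated fluorescence ratio over the kinetic read; more negative B-score means stronger inhibition of depolarization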
# * = called active by the depositor; i = inactive; ? = inconclusive; . = no result shown.
SMILES,TRPC4 PAM,TRPC4 agonist,DSG3 Ab inh,TRPC6 activator,TRPC4 block,TRPC6 inhibitor
CC(C)(C)OC(=O)C[C@@H]1C/C=C\C[C@H](CC(=O)N[C@@H](CO)Cc2ccccc2)C(=O)N[C@H](C(C)(C)C)COC1=O,.,.,104,.,.,.
Cn1c(=O)c(=O)n(C)c2cc(S(=O)(=O)N3CCN(c4cccc(C(F)(F)F)c4)CC3)ccc21,i,i,71*,i,i,i
CCOC(=O)c1cnc2c(C)cccc2c1NCc1ccco1,i,i,115,i,i,i
C=CCn1c(C)c(C(C)=O)c(N2CCN(C(c3ccccc3)c3ccccc3)CC2)nc1=S,i,i,101,i,i,i
Clc1ccc2nc(CSc3nnc(-c4c[nH]c5ccccc45)o3)cn2c1,.,.,42*,.,.,.
O=C(NC1CCCCC1)N1CCN(C(c2ccccc2)c2ccccc2)CC1,i,i,103,i,-6*,i
CCOC(=O)c1c(NC(=S)NC(C)=O)sc(C)c1C,i,i,71*,i,i,i
Cc1cc(C)c(C(=O)c2ccc(C(=O)N(C(C)C)C(C)C)cc2)c(C)c1,10*,i,98,i,i,i
Cc1ccc(Cn2c(=N)c(C(=O)NCC3CCCO3)cc3c(=O)n4ccccc4nc32)cc1 (configuration not stated),47*,i,98,i,i,i
CCOP(=O)(OCC)c1nc(-c2ccc(Cl)cc2Cl)oc1N1CCCCC1,19*,i,103,i,i,i
CCC(C)(C)NC(=O)C(c1ccccn1)N(C(=O)c1csnn1)c1ccc(C)cc1 (configuration not stated),i,i,101,i,i,i
CC(=O)C[C@H](O)CC(=O)[C@H]1OC(=O)CCCCCCc2ccccc21,.,.,107,.,.,.
CCn1cc(C2=NC(CC(C)C)CO2)c2ccccc21 (configuration not stated),i,i,87,i,i,i
O=C(NC(Nc1nc2ccc([N+](=O)[O-])cc2s1)(C(F)(F)F)C(F)(F)F)c1ccccc1Cl,i,i,83,14*,i,-6.9*
Cc1ccccc1CN1N=C(/C=C/c2ccccc2)CCC1=O,14*,i,104,i,i,i
O=C(N/N=C/c1ccc([N+](=O)[O-])cc1)c1[nH]ncc1Br,i,i,59*,i,i,i
COc1ccc2sc(N(CCCN(C)C)C(=O)c3ccc(S(=O)(=O)N4CCCC4)cc3)nc2c1,i,i,98,i,i,i
CCc1nnc(SCc2ccc([N+](=O)[O-])cc2)nc1CC,i,i,102,i,i,i
Cc1ccccc1NC(=S)NCCc1ccccn1,i,88*,.,i,i,i
Cc1nnc(C)c2c(C)n(-c3ccc(Cl)c(N)c3)c(C)c12,i,i,95,i,i,i
COc1ccc(N2CC(C(=O)Nc3nnc(SCC(=O)N4CCCC4)s3)CC2=O)cc1 (configuration not stated),i,i,107,i,i,i
Cc1cccn2c(=O)c3cc(C(=O)NCc4ccccc4)c(=N)n(CCCN4CCOCC4)c3nc12,.,.,104,.,.,.
c1ccc(-c2cc3c(N4CCCC4)ncnc3s2)cc1,i,i,86,i,i,i
Cc1ccc2[nH]c(C(=O)O)c(-c3ccccc3)c2c1,i,i,90,i,i,i
Cc1ccc(OCC(=O)NNC(=S)NC(=O)C(C)(C)C)c(Br)c1,i,235*,100,i,i,i
SMILES,TRPC4 PAM,TRPC4 agonist,DSG3 Ab inh,TRPC6 activator,TRPC4 block,TRPC6 inhibitor
CCOc1cc(CNC2CCCC2)cc(Cl)c1OCc1ccccc1,i,i,109,i,-6*,i
COc1cccc2c1NC(C(=O)O)C1CC=CC21 (configuration not stated),i,i,13*,i,i,i
CCOc1ccccc1N(CC(=O)N1CCOCC1)S(=O)(=O)c1ccccc1,i,93*,104,i,-6*,i
CC1CCN(c2nc(-c3cccnc3)nc3scc(-c4ccccc4)c23)CC1,i,i,90,i,i,i
CCOc1c(OC)ccc2c3c(c(=O)oc12)CCCC3,i,i,.,i,i,i
CC(=O)N1CCCc2cc(S(=O)(=O)N3CCN(C4CCCCC4)CC3)ccc21,i,57*,100,i,i,i
COCCn1c(SCC(=O)NCCc2ccc(OC)c(OC)c2)nc2c([nH]c3ccccc32)c1=O,11*,i,78,i,i,i
CN(CCOc1ccccc1)CC(=O)Nc1ccc(Br)cc1F,i,i,?,i,i,i
CCN1CCN(c2ccc(S(=O)(=O)N3CCCCC3)cc2NC(=O)c2cccc(Cl)c2)CC1,18*,45*,100,i,i,i
Cn1c(-c2c(N)n(CCCc3ccccc3)c3nc4ccccc4nc23)nc2ccccc21,i,i,96,i,i,i
COc1ccc(-c2nc3ccccn3c2NCc2ccc3c(c2)OCO3)cc1,i,i,.,i,i,-5.3*
COc1cccc(OCC(=O)NC2CCCCCC2)c1,.,.,108,.,.,.
Cc1ccc(NS(=O)(=O)c2ccc(NC(=O)CSc3ccc(Cl)cc3)cc2)c(C)c1,i,i,101,i,i,i
COc1ccc(-c2csc(NC(=O)c3cccc(N4C(=O)CCC4=O)c3)n2)cc1OC,.,.,101,.,.,.
O=C1C(Cl)=C(Nc2cccc(O)c2)C(=O)N1Cc1ccccc1,74*,i,103,i,i,i
CCOc1cc(/C=C2\SC(=S)N(NS(=O)(=O)c3ccc(C)cc3)C2=O)ccc1O,i,i,102,i,i,i
CC(C)(C)Cc1nc2ccccc2n1CCc1ccccc1,i,i,127,i,-7*,i
CCCn1c(N)c(N(CCOC)C(=O)Cc2ccc(S(=O)(=O)N3CCOCC3)s2)c(=O)[nH]c1=O,i,i,119,i,i,i
CC(C)=Cc1oc2ccc([N+](=O)[O-])cc2c1N1CCOCC1,i,i,107,i,i,i
c1ccc(-n2ncc3cccnc32)cc1,i,i,102,i,i,i
Cc1nc(N2CCN(C(=O)c3ccco3)CC2)[nH]c(=O)c1C,i,i,112,i,i,i
